These results are taken from PMC6467724 (Journal of medicinal chemistry, 2018).

The nature of data set [1]: Microsomal stability assay, rat liver microsomes. In kind it is in vitro ADME, rat (male Sprague-Dawley). To be noted: for Clhep (hepatic clearance), Rat: predicted from Clint, Qh 70 mL/min/kg.
Data set [2] in a line: Microsomal stability assay, mouse liver microsomes. The class given is in vitro ADME, mouse (male CD-1). The conditions noted are these: for Clhep (hepatic clearance), Mouse: predicted from Clint, Qh 90 mL/min/kg.
Data set [3] is described as follows: PK and tissue distribution assay, single oral dose. The class given is in vivo, BALB/c mice. The conditions noted are these: for concentration at 4 h: BALB/c, mouse, po, 25 mg/kg.
Data set [4] can be described thus: Microsomal stability assay, human liver microsomes. The conditions noted are these: for Clhep (hepatic clearance), Human: predicted from Clint, Qh 21 mL/min/kg. The class given is in vitro ADME.
The nature of data set [5]: Mouse acute toxicity assay. The class given is in vivo. The conditions noted are these: single oral dose 200 mg/kg, mice n=3, 48 h.
The target of data set [6] is L. infantum CYP51 (Leishmania infantum, UniProt A2TEF2). The data set can be described thus: Spectral titration. To be noted: 0.5 μM CYP51, inhibitor 0.1–1 μM. In kind it is binding.
For data set [7], the target named is Y strain T. cruzi CYP51A. Nature of the data set: Spectral titration. In kind it is binding, Trypanosoma cruzi. To be noted: 0.5 μM CYP51, inhibitor 0.1–1 μM. In short, it runs like this:
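Y-strain T. cruzi CYP51A was expressed in E. coli and purified. It was titrated at 0.5 μM with test compound (0.1–1 μM) in 5 cm pathlength cuvettes. Difference spectra were read as Δ(A430−A411). Apparent dissociation constants came from nonlinear fits of absorbance change versus ligand concentration to the Morrison quadratic (tight-binding) equation.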

Data set [8] relates to Y strain T. cruzi CYP51A. The data set can be described thus: CYP51 activity inhibition. The class given is biochemical, Trypanosoma cruzi. To be noted: Figure S1. The gist of the method:
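Y-strain T. cruzi CYP51A was expressed in E. coli and purified. Substrate was [3-3H]eburicol at 50 μM final and test compound at 1.1 μM final. After 60 s preincubation at 37 °C, 100 μM NADPH started the reaction. It ran 60 min, EtOAc extraction stopped it, and % inhibition was measured in triplicate, mean ± SD.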

[9] abbreviates: rat pooled liver microsomes 0.5 mg/mL, 1 μM test compound.
[10] abbreviates: mouse pooled liver microsomes 0.5 mg/mL, 1 μM test compound.
The mark [11] stands for this setting: 4 hours after single oral 25 mg/kg, Balb/c mice, ±SEM, n=2, nd = below 0.1 μM.
The mark [12] stands for this setting: human pooled liver microsomes 0.5 mg/mL, 1 μM test compound.
[13] abbreviates: Balb/c mice, single oral dose 25 mg/kg.

On to “(R)-N-(1-(3-Chloro-4´-(trifluoromethyl)-[1,1´-biphenyl]-4-yl)-2-(1H-imidazol-1-yl)ethyl)-4-(5-(pyridin-4-yl)-1,3,4-oxadiazol-2-yl)benzamide [Compound 3]”, for which the “Clhep (hepatic clearance), Rat” value in data set [1] is 29.9 mL/min/kg body weight. Further, in data set [1] (setting [9]), the “Clint (estimated intrinsic clearance), Rat” value (“Clint … Rat” for short) is 52.3 mL/min/kg body weight and the “t½ (in vitro half-life), Rat” value is recorded as 54 min. Also, in data set [2] (setting [10]), the “Clint (estimated intrinsic clearance), Mouse” value (from here on “Clint … Mouse”) was 99.0 mL/min/kg body weight and the “t½ (in vitro half-life), Mouse” value is 55 min. For the same compound, in data set [2], the “Clhep (hepatic clearance), Mouse” value is reported as 47.1 mL/min/kg body weight. Further, in data set [3] (setting [11]), the “Tissue distribution, Heart” value worked out at 0.1 µM; the “Tissue distribution, Liver” value stood at 0.4 µM; the “Tissue distribution, Lung” value is 1 ± 1 µM. Moreover, in data set [4] (setting [12]), the “Clint (estimated intrinsic clearance), Human” value (“Clint … Human” below) was 23.5 mL/min/kg body weight and the “t½ (in vitro half-life), Human” value turned out to be 53 min. Further, the “Clhep (hepatic clearance), Human” value in data set [4] was 11.1 mL/min/kg body weight.

As to `O=C(N[C@@H](Cn1ccnc1)c1ccc(-c2ccccc2)cc1Cl)c1ccc(-c2nnc(-c3ccccc3)o2)cc1` [Compound 4, (R)-N-(1-(3-Chloro-[1,1´-biphenyl]-4-yl)-2-(1H-imidazol-1-yl)ethyl)-4-(5-phenyl-1,3,4-oxadiazol-2-yl)benzamide], the “Clhep (hepatic clearance), Rat” value in data set [1] is 46.9 mL/min/kg body weight. Besides, the “Clint … Rat” value in data set [1] (setting [9]) is listed as 142 mL/min/kg body weight. The “Clint … Mouse” value in data set [2] (setting [10]) is listed as 34.2 mL/min/kg body weight. In addition, the “Clhep (hepatic clearance), Mouse” value in data set [2] is on record as 24.8 mL/min/kg body weight. In addition, the “Plasma life time (time until the compound becomes undetectable)” value (shortened to “Plasma life time”) in data set [3] (setting [13]) was <10 h. Moreover, the “Plasma Cp, max” value in data set [3] (Balb/c mice, single oral dose 25 mg/kg, nd = below 0.1 μM (detection limit)) worked out at 28 µM. Also, the “Clint … Human” value in data set [4] (setting [12]) is 20.9 mL/min/kg body weight. The “Clhep (hepatic clearance), Human” value in data set [4] is recorded as 10.5 mL/min/kg body weight.

For `O=C(N[C@@H](Cn1ccnc1)c1ccc(-c2ccc(F)cc2)cc1Cl)c1ccc(-c2nnc(-c3ccccc3)o2)cc1` [VFV-Cl, (R)-N-(1-(3-Chloro-4´-fluoro-[1,1´-biphenyl]-4-yl)-2-(1H-imidazol-1-yl)ethyl)-4-(5-phenyl-1,3,4-oxadiazol-2-yl)benzamide], the “Clhep (hepatic clearance), Rat” value in data set [1] is recorded as 23.6 mL/min/kg body weight. The “Clint … Rat” value in data set [1] (setting [9]) was 35.5 mL/min/kg body weight. For the same compound, the “Clint … Mouse” value in data set [2] (setting [10]) was 59.8 mL/min/kg body weight. Besides, the “Clhep (hepatic clearance), Mouse” value in data set [2] is reported as 35.9 mL/min/kg body weight. For the same compound, the “Increase of concentrations in tissues at 50 mg/kg” value in data set [3] (50 mg/kg vs 25 mg/kg, data not shown) is “about 1.5 fold”. For the same compound, the “Metabolism ([M+34] metabolite) when extracted from mice plasma” value in data set [3] (3 and 10 h after single oral 25 mg/kg, HPLC (Figure 4)) is recorded as “almost no metabolism”. Moreover, the “Clint … Human” value in data set [4] (setting [12]) is 13.9 mL/min/kg body weight. Further, the “Clhep (hepatic clearance), Human” value in data set [4] is recorded as 8.35 mL/min/kg body weight.

On to `O=C(N[C@@H](Cn1ccnc1)c1ccc(Cl)cc1Cl)c1ccc(-c2nnc(-c3ccc(F)c(F)c3)o2)cc1` [Compound 9, (R)-N-(1-(2,4-Dichlorophenyl)-2-(1H-imidazol-1-yl)ethyl)-4-(5-(3,4-difluorophenyl)-1,3,4-oxadiazol-2-yl)benzamide], for which the “Clhep (hepatic clearance), Rat” value in data set [1] is 21.4 mL/min/kg body weight. In addition, the “Clint … Rat” value in data set [1] (setting [9]) is 30.9 mL/min/kg body weight. In data set [5], the “Acute toxicity, clinical observation” value is reported as “No detectable side effects”. Also, the “Clint … Mouse” value in data set [2] (setting [10]) was 55.8 mL/min/kg body weight. Further, the “Clhep (hepatic clearance), Mouse” value in data set [2] was 34.5 mL/min/kg body weight. The “Clint … Human” value in data set [4] (setting [12]) is reported as 7.53 mL/min/kg body weight. Also, the “Clhep (hepatic clearance), Human” value in data set [4] is reported as 5.54 mL/min/kg body weight. Moreover, the “Apparent binding affinity to L. infantum CYP51” value in data set [6] is recorded as “low nanomolar concentration range”. Further, in data set [7], the “Apparent binding affinity to Y strain T. cruzi CYP51A” value is listed as “low nanomolar concentration range”. Moreover, the “Inhibition of Y strain T. cruzi CYP51A enzymatic activity” value in data set [8] was “stronger potency”.

On to `O=C(N[C@@H](Cn1ccnc1)c1ccc(-c2ccc(F)cc2)cc1Cl)c1ccc(-c2nnc(-c3ccccn3)o2)cc1` [Compound 2, (R)-N-(1-(3-Chloro-4´-fluoro-[1,1´-biphenyl]-4-yl)-2-(1H-imidazol-1-yl)ethyl)-4-(5-(pyridin-2-yl)-1,3,4-oxadiazol-2-yl)benzamide], for which the “Clhep (hepatic clearance), Rat” value in data set [1] is on record as 20.8 mL/min/kg body weight. The “Clint … Rat” value in data set [1] (setting [9]) is on record as 29.7 mL/min/kg body weight. In addition, the “Clint … Mouse” value in data set [2] (setting [10]) was 105 mL/min/kg body weight. The “Clhep (hepatic clearance), Mouse” value in data set [2] was 48.4 mL/min/kg body weight. Further, the “Plasma life time” value in data set [3] (setting [13]) was 10 h. In data set [4] (setting [12]), the “Clint … Human” value is 22.3 mL/min/kg body weight. Moreover, the “Clhep (hepatic clearance), Human” value in data set [4] was 10.8 mL/min/kg body weight.

Consider `O=C(N[C@@H](Cn1ccnc1)c1ccc(Cl)cc1Cl)c1ccc(-c2nnc(-c3ccc(OCC(F)(F)F)cc3F)o2)cc1` [Compound 8, (R)-N-(1-(2,4-Dichlorophenyl)-2-(1H-imidazol-1-yl)ethyl)-4-(5-(2-fluoro-4-(2,2,2-trifluoroethoxy)phenyl)-1,3,4-oxadiazol-2-yl)benzamide], for which the “Clhep (hepatic clearance), Rat” value in data set [1] is listed as 33.5 mL/min/kg body weight. For the same compound, the “Clint … Rat” value in data set [1] (setting [9]) is reported as 64.3 mL/min/kg body weight. Also, the “Clint … Mouse” value in data set [2] (setting [10]) is 87.7 mL/min/kg body weight. Moreover, in data set [2], the “Clhep (hepatic clearance), Mouse” value is listed as 44.4 mL/min/kg body weight. Besides, the “Clint … Human” value in data set [4] (setting [12]) was 16.5 mL/min/kg body weight. The “Clhep (hepatic clearance), Human” value in data set [4] was 9.24 mL/min/kg body weight.

`O=C(N[C@@H](Cn1ccnc1)c1c(F)cc(-c2ccc(F)cc2)cc1F)c1ccc(-c2nnc(-c3ccccc3)o2)cc1` [Compound 7, (R)-N-(2-(1H-Imidazol-1-yl)-1-(3,4´,5-trifluoro-[1,1′-biphenyl]-4-yl)ethyl)-4-(5-phenyl-1,3,4-oxadiazol-2-yl)benzamide]: the “Clhep (hepatic clearance), Rat” value in data set [1] was 31.1 mL/min/kg body weight. Also, in data set [1] (setting [9]), the “Clint … Rat” value was 55.8 mL/min/kg body weight. The “Acute toxicity, clinical observation” value in data set [5] is on record as “No detectable side effects”. Further, in data set [2] (setting [10]), the “Clint … Mouse” value is reported as 237 mL/min/kg body weight. Besides, in data set [2], the “Clhep (hepatic clearance), Mouse” value was 65.2 mL/min/kg body weight. Also, the “Plasma life time” value in data set [3] (setting [13]) is >24 h. Moreover, the “Clint … Human” value in data set [4] (setting [12]) is given as 19.4 mL/min/kg body weight. For the same compound, the “Clhep (hepatic clearance), Human” value in data set [4] is recorded as 10.1 mL/min/kg body weight. Further, the “Apparent binding affinity to L. infantum CYP51” value in data set [6] was “low nanomolar concentration range”. Further, the “Apparent binding affinity to Y strain T. cruzi CYP51A” value in data set [7] is recorded as “low nanomolar concentration range”. The “Inhibition of Y strain T. cruzi CYP51A enzymatic activity” value in data set [8] is recorded as “completely inhibited”.

With `CS(=O)(=O)c1ccc(-c2ccc([C@H](Cn3ccnc3)NC(=O)c3ccc(-c4nnc(-c5ccccc5)o4)cc3)c(Cl)c2)cc1` [Compound 6, (R)-N-(1-(3-Chloro-4´-(methylsulfonyl)-[1,1´-biphenyl]-4-yl)-2-(1H-imidazol-1-yl)ethyl)-4-(5-phenyl-1,3,4-oxadiazol-2-yl)benzamide], in data set [1], the “Clhep (hepatic clearance), Rat” value is recorded as 31.7 mL/min/kg body weight. Moreover, the “Clint … Rat” value in data set [1] (setting [9]) is listed as 58.1 mL/min/kg body weight. In addition, in data set [2] (setting [10]), the “Clint … Mouse” value is 127 mL/min/kg body weight. Besides, the “Clhep (hepatic clearance), Mouse” value in data set [2] is recorded as 52.6 mL/min/kg body weight. Further, the Oral bioavailability entry in data set [3] (single oral 25 mg/kg, no trace in plasma or tissues except intestine) is “not orally bioavailable”. Further, the “Clint … Human” value in data set [4] (setting [12]) is given as 11.6 mL/min/kg body weight. Further, the “Clhep (hepatic clearance), Human” value in data set [4] is recorded as 7.46 mL/min/kg body weight.

For the compound `[2H]c1c([2H])c([2H])c(-c2ccc([C@H](Cn3ccnc3)NC(=O)c3ccc(-c4nnc(-c5ccccc5)o4)cc3)c(Cl)c2)c([2H])c1[2H]` [Compound 5, (R)-N-(1-(3-Chloro-[1,1´-biphenyl]-4-yl-2´,3´,4´,5´,6´-d5)-2-(1H-imidazol-1-yl)ethyl)-4-(5-phenyl-1,3,4-oxadiazol-2-yl)benzamide], the “Clhep (hepatic clearance), Rat” value in data set [1] was 45.6 mL/min/kg body weight. Also, the “Clint … Rat” value in data set [1] (setting [9]) is listed as 131 mL/min/kg body weight. The “Clint … Mouse” value in data set [2] (setting [10]) is given as 220 mL/min/kg body weight. Besides, the “Clhep (hepatic clearance), Mouse” value in data set [2] was 63.9 mL/min/kg body weight. Moreover, the concentration at 4 h in data set [3] (blood) came out at 4 ± 2 µM; in data set [3] (brain), 0.2 µM; in data set [3] (heart), 3 ± 0.5 µM; in data set [3] (lung) it was 26 ± 4 µM. The “Plasma life time” value in data set [3] (setting [13]) is <16 h. For the same compound, the “Cp,max, fold lower (vs compound 4)” value in data set [3] (single oral 25 mg/kg) was found to be 2 fold. Also, the “Clint … Human” value in data set [4] (setting [12]) is given as 21.2 mL/min/kg body weight. For the same compound, the “Clhep (hepatic clearance), Human” value in data set [4] is on record as 10.6 mL/min/kg body weight.
